These results are taken from PubChem BioAssay AID493091 (Sanford-Burnham Center for Chemical Genomics, 2011).

In all, about 340,000 compounds went through this assay and about 3,000 (0.88%) were called active.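 How the source made its calls: active means inhibition above about 50% at 20 µM (limit read from the data); inactive means the rest.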 What follows is part of a selection rich in actives, with near analogues and random picks from the rest.

Carboxy-terminal domain RNA polymerase II polypeptide A small phosphatase 1 (Homo sapiens), sequence (Q9GZU7 76-261 limits assumed): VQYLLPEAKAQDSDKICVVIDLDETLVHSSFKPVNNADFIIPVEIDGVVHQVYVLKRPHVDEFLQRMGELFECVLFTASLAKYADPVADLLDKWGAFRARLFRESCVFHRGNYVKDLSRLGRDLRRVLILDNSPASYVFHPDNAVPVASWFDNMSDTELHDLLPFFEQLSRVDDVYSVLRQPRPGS

The target of this experiment is Carboxy-terminal domain RNA polymerase II polypeptide A small phosphatase 1 (Homo sapiens) (UniProt Q9GZU7). The experiment can be described thus: inhibition of human SCP1 dephosphorylation activity – biochemical, colorimetric, uHTS, primary screen (AID 493091).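 Further: plate controls were DMSO wells with enzyme for no effect and wells lacking enzyme for full effect.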 The conditions noted are these: Recombinant Scp1, phosphopeptide, malachite green phosphate absorbance; at 20 µM; active compounds read high. Put shortly:
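Test system – truncated SCP-1 phosphatase (76-261aa) · Reagent – Phosphorylated 17-residue peptide substrate · Incubation – 45 min room-temperature reaction, 5 min colour, 30 min stabiliser · Detection – colorimetric phosphate reagent with accelerator and stabiliser, absorbance at 630 nm · Measure – % inhibition at 20 µM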
As to `Cc1ccc2cc(/C=N/Nc3ccc(C(=O)O)cc3)c(Cl)nc2c1`, the inhibition was 0.89% (inactive).

In the case of `O=C(c1ccc2c(c1)OCO2)N1CCNc2ccccc2C1`, the inhibition was 54.2% (active). Take `CS(=O)(=O)N(CC(=O)NCc1ccco1)c1ccc2c(c1)OCO2`: the inhibition was 17.7% (inactive). The figure for `COc1ccc(S(=O)(=O)c2c[nH]c(=S)[nH]c2=O)cc1Cl` is 52.5% (active); for `O=C(CNC(=O)c1n[nH]c2ccccc12)Nc1cc(Cl)ccc1Cl` it is 5.8% (inactive).

For `COc1ccc(S(=O)(=O)N2CCC(C(=O)N3CCCC3)CC2)cc1C`, the inhibition was -3.35% (inactive). The result for `COc1ccc(/C(O)=C2/C(=O)C(=O)N(CC3CCCO3)C2c2ccc(OC)c(OC)c2)cc1` (stereo unspecified) reads -4.81% (inactive); that for `N#CCC(=O)N/N=C/c1ccc(SCC(=O)Nc2ccccc2)o1`, -8.26% (inactive); that for `Cc1c(C)c2ccc(OCC(=O)N3CCC(C(=O)O)CC3)c(C)c2oc1=O`, 1.4% (inactive). The figure for `Clc1ccccc1CSc1nnc(-c2ccco2)c(-c2ccco2)n1` is 76.5% (active). Take `C=CCOc1c2ccc(C(=O)N(CC)c3ccc(OC)cc3)cc2nn1C`: the inhibition is -2.27% (inactive). The result for `Cc1ccc(N2C(=O)CC(Nc3cccc4ccccc34)C2=O)cc1` (stereo unspecified) reads -3.84% (inactive); that for `C=CCc1cccc(/C=N/NC(=O)COc2ccc(-n3cnnn3)cc2)c1O`, -8.78% (inactive); that for `COc1ccc(Cc2nnc(NC(=O)Cc3cccs3)s2)cc1`, 87% (active). The figure for `Brc1ccc(-c2nnc(-c3ccccc3)o2)o1` is 2.87% (inactive). The figure for `O=C(NCc1cccc(Cl)c1)C1CCN(c2nnc(N3CCCC3=O)s2)CC1` is -6.55% (inactive).

For the compound `Cc1ccc(OCCC(=O)OCC(=O)N2c3ccccc3NC(=O)C2(C)C)cc1`, the inhibition was 3.3% (inactive). The result for `C#CCOCCOCCOCCNc1nc(N2CCN(C(=O)C([C@@H](C)O)n3cc([C@@H](N)CCCCN)nn3)CC2)nc(N2CCN(C(=O)[C@H](CCCCN)n3cc(CN)nn3)CC2)n1` (stereo partly specified) reads -0.3% (inactive); that for `Cn1c(N)c(C(=O)COC(=O)c2cnc(Cl)c(Cl)c2)c(=O)n(C)c1=O`, -5.15% (inactive). In the case of `C[C@H](CO)N1C[C@H](C)[C@@H](CN(C)C(=O)Nc2ccc3c(c2)OCO3)Oc2c(cccc2N(C)C)C1=O`, the inhibition is 38.7% (inactive).

`CC(C)CCN1CCN=C1N(C)C`: the inhibition is 0.8% (inactive). The figure for `COCCNC(=O)Nc1ccc2nc(-c3ccco3)c(-c3ccco3)nc2c1` is 79.6% (active); for `O=C(CCC1CCCN(C(=O)c2ccc(F)c(F)c2)C1)N1CCN(c2ccccn2)CC1` (stereo unspecified) it is -8.35% (inactive); for `O=S(=O)(NC(=S)Nc1ccccc1)c1ccc(F)cc1` it is -7.43% (inactive). The figure for `N#Cc1c(N2CCCCC2)nc(N)c2c(N)nc(SCC(=O)O)cc12` is 65.9% (active). The result for `Cc1ccc(NC(=S)N2CCN(c3ncccn3)CC2)cc1C` reads 4.95% (inactive).

Turning to `N#CC1=C(SCc2ccccc2)NC(=O)C(C#N)C12CCCC2` (stereo unspecified), the inhibition is 68.9% (active). Turning to `CCOC(=O)Cc1cc(=O)[nH]c(/N=C(\N)Nc2ccc(OC)cc2)n1`, the inhibition is -0.71% (inactive). The figure for `Cc1ccc2c(c1)C(c1ccccc1)N(C(=O)c1ccc(S(=O)(=O)N3CCOCC3)cc1)CC(=O)N2` (stereo unspecified) is -1% (inactive); for `Cc1nn(CCOc2ccc(Br)cc2)c(C)c1[N+](=O)[O-]` it is -14.1% (inactive). `CCOC(=O)c1cccc(NC(=O)c2ccc(F)cc2F)c1`: the inhibition is -7.13% (inactive). The result for `C[C@H](CO)N1C[C@H](C)[C@H](CN(C)C(=O)Nc2ccc(C(F)(F)F)cc2)Oc2c(NC(=O)c3ccncc3)cccc2C1=O` reads 88% (active).

Regarding `CC(=O)c1cccc(NC(=O)c2cc(C)nn2-c2ccccc2)c1`, the inhibition was -21.8% (inactive). The result for `COC(=O)/C=C\C(=O)Nc1cccc([N+](=O)[O-])c1` reads -2.7% (inactive); that for `CCCCCN(C(=O)CCC(=O)OCC(=O)NC1CCC(C)CC1)c1c(N)n(CCCC)c(=O)[nH]c1=O` (stereo unspecified), 3.11% (inactive).

As to `Cc1ccc(C(=O)O)cc1-c1ccc(/C=C2\SC(=O)N(CC(=O)Nc3ccc4c(c3)OCO4)C2=O)o1`, the inhibition was 94.1% (active). The figure for `Cc1cc(C)n(CCNCc2c(C(=O)N3C[C@@H](C)O[C@@H](C)C3)nc3ccc(Cl)cn23)n1` is -3.38% (inactive).

For `Cc1ccc(CNC(=O)Cn2cnc3c(NCc4ccccc4)ncnc32)o1`, the inhibition was 1.29% (inactive).

`O=C(COC(=O)c1cccs1)NCc1cccs1`: the inhibition is -4.94% (inactive). The figure for `Cc1ccnc(NS(=O)(=O)c2ccc(NC(=O)c3oc4ccccc4c3C)cc2)n1` is -7.13% (inactive); for `Cn1c(=O)c2cc(S(=O)(=O)NCCC(=O)Nc3ccc(F)cc3F)ccc2n(C)c1=O` it is -3.26% (inactive). With `COc1ccc(OCC(=O)NNC(=O)C2CCC2)cc1`, the inhibition was 0.44% (inactive). The result for `CCNC(=O)COc1cc(C)c(Br)c(C)c1` reads -2.07% (inactive); that for `O=C(NN1C(=O)C2C3C=CC(O3)C2C1=O)c1ccncc1` (stereo unspecified), 0.55% (inactive). In the case of `O=C(CCNC(=O)c1ccccc1Cl)NCc1ccco1`, the inhibition is 18.8% (inactive). The result for `Cc1ccc(CCNC(=O)c2ccc3nc4ccccc4c(=O)n3c2)cc1` reads 60.3% (active). The result for `COc1ccccc1/C=C/C(=O)OCC(=O)NC1CCCCCC1` reads -7.74% (inactive). The result for `CC1CC(C)CN(CCOc2cccc3ccccc23)C1` (stereo unspecified) reads -2.45% (inactive); that for `C[C@@H]1CN([C@H](C)CO)C(=O)c2cc(NC(=O)NC3CCCCC3)ccc2O[C@H]1CN(C)S(C)(=O)=O`, -8.19% (inactive).

For the compound `Cc1c(CCO)c(=O)n(-c2ccccc2)n1S(=O)(=O)c1ccc(F)cc1`, the inhibition was -6.22% (inactive). The figure for `CN1CCN(C2Cc3ccc(Cl)cc3Sc3ccc(F)cc32)CC1` (stereo unspecified) is -3.27% (inactive); for `O=C(O)c1ccc(NS(=O)(=O)c2cccc3nsnc23)cc1` it is -2.95% (inactive). For the compound `O=C(C[n+]1cc(Br)cc2ccccc21)c1ccc(F)cc1`, the inhibition is -4.19% (inactive). The result for `Cc1ccc(C(=O)COC(=O)CCN2C(=O)C3C4CC(C(Br)C4Br)C3C2=O)cc1` (stereo unspecified) reads -7.42% (inactive). The result for `Cc1ccccc1C1CC(c2cccs2)=NN1S(C)(=O)=O` (stereo unspecified) reads 4.93% (inactive). The figure for `CCOc1cc2[nH]c(=S)n(CCCN3CCCC3=O)c(=O)c2cc1OCC` is -8.04% (inactive). Turning to `CSCCC(NS(=O)(=O)c1ccc(C)cc1)C(=O)N1CCCC1` (stereo unspecified), the inhibition was -0.76% (inactive). The result for `CC(Sc1nn(-c2ccc(Cl)cc2)c(=S)s1)C(=O)NCC1CCCO1` (stereo unspecified) reads -9% (inactive); that for `Nc1ccc2nc3c(=O)[nH]c(=S)[nH]c3nc2c1`, 78.4% (active). The figure for `O=C(CSc1nnc(N2CCOCC2)n1-c1cccc(F)c1)N1CCN(c2ccccn2)CC1` is -3.89% (inactive); for `CC1CCC(NC(=O)CNC(=O)c2ccc3ccccc3c2)CC1` (stereo unspecified) it is -3.85% (inactive).

In general, inhibition refers to the relative decrease from the control value, in per cent.
